Data on 50 molecules can be found in ChEMBL document CHEMBL1671813, “Discovery of potent competitive antagonists and positive modulators of the P2X2 receptor” (J Med Chem, 2011).

What is called IC50 is the point on the concentration scale where inhibition reaches its midpoint.

Experiment [1] deals with T1, P2X purinoceptor 2 (Rattus norvegicus, UniProt P49653).
T1 sequence (P49653 whole entry): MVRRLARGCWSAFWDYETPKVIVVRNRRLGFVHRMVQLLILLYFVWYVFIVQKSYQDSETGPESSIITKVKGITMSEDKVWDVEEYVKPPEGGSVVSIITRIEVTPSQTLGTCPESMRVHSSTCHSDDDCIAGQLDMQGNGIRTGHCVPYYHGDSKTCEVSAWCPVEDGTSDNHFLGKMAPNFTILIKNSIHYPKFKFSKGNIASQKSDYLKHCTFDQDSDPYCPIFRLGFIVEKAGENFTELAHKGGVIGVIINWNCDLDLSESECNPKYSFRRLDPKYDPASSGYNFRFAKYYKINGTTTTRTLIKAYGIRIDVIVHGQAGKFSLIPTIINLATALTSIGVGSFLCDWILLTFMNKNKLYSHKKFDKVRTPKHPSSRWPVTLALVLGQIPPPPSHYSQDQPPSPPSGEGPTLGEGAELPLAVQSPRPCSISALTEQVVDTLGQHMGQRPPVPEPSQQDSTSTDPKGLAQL
The experiment is described as follows: Antagonist activity against rat P2X2 receptor expressed in Xenopus laevis oocyte assessed as inhibition of ATP-induced inward current by two-electrode voltage-clamp electrophysiology. (In two-electrode clamp one electrode senses voltage and the other passes current.)

Experiment [2] concerns the target T2, P2X purinoceptor 4 (Rattus norvegicus, UniProt P51577).
T2 sequence (P51577 whole entry): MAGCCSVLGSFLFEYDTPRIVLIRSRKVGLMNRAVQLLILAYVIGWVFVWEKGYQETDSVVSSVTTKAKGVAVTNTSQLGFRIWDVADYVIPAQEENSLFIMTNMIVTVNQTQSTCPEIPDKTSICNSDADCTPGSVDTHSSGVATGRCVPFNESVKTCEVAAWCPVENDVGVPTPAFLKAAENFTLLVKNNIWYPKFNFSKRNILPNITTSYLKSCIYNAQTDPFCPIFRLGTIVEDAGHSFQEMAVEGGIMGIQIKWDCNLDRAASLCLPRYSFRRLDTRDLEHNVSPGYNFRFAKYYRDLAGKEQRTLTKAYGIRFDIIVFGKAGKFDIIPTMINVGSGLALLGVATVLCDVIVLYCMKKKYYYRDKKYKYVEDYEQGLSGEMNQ
Description: Antagonist activity against rat P2X4 receptor expressed in Xenopus laevis oocyte assessed as inhibition of ATP-induced inward current by two-electrode voltage-clamp electrophysiology.

Experiment [3] has as its target P2Y purinoceptor 6 (Rattus norvegicus) (UniProt Q63371). The experiment is described as follows: Antagonist activity against rat P2Y6 receptor expressed in 1321N1 astrocytoma cells by calcium mobilization assay. (Calcium flux is commonly read through the fluorescence of an indicator in the cells.)
The target of experiment [4] is P2Y purinoceptor 4 (Homo sapiens, UniProt P51582). The experiment is described as follows: Antagonist activity against human P2Y4 receptor expressed in 1321N1 astrocytoma cells by calcium mobilization assay. The format is functional, cell-based. In short, it runs like this:
(§1)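 Astrocytoma cell lines stably transfected with human P2Y2, human P2Y4 or rat P2Y6 receptor. Inhibition of receptor-mediated intracellular calcium mobilization was measured.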

Experiment [5] deals with P2Y purinoceptor 2 (Homo sapiens, UniProt P41231). Description: Antagonist activity against human P2Y2 receptor expressed in 1321N1 astrocytoma cells by calcium mobilization assay. The format is functional, cell-based. In outline:
as §1

Sequence of P2Y purinoceptor 4 (P51582 whole entry): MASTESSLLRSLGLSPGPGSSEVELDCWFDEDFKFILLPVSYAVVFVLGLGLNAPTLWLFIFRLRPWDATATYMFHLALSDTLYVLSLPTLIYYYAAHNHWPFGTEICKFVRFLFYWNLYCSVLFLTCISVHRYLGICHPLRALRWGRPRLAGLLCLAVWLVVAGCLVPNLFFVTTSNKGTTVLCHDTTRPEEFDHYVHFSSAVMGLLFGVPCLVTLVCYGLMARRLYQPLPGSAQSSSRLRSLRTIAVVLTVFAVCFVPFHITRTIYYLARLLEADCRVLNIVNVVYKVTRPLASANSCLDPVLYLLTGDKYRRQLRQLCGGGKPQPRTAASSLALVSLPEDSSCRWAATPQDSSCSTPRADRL
Sequence of P2Y purinoceptor 2 (P41231 whole entry): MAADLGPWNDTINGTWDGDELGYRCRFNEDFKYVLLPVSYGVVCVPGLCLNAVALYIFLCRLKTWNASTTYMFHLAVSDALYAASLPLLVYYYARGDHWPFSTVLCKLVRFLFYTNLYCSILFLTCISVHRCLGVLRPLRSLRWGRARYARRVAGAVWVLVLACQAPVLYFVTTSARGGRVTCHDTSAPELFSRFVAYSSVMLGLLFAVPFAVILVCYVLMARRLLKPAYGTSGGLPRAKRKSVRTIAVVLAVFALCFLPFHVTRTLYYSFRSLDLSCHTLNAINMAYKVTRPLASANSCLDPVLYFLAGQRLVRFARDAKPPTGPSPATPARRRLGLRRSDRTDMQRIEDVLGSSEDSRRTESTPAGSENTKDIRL

As for `Nc1c(S(=O)(=O)O)cc(Nc2cc(F)cc(F)c2)c2c1C(=O)c1ccccc1C2=O`, the IC50 in experiment [1] was > 1000 nM.
Take `Nc1c(S(=O)(=O)O)cc(Nc2ccc(Nc3ncccn3)c(S(=O)(=O)O)c2)c2c1C(=O)c1ccccc1C2=O`: the IC50 in experiment [2] was > 10000 nM; in experiment [1], 1000 nM.
For `CC(=O)Nc1ccc(Nc2cc(S(=O)(=O)O)c(N)c3c2C(=O)c2ccccc2C3=O)cc1`, in that order: > 10000 nM and 690 nM.
In the case of `Nc1c(S(=O)(=O)O)cc(Nc2ccccc2C(=O)O)c2c1C(=O)c1ccccc1C2=O`, the figures for the IC50 in experiment [2] and in experiment [1] were > 10000 nM and 1000 nM, respectively.
In the case of `COc1ccc(Nc2cc(S(=O)(=O)O)c(N)c3c2C(=O)c2ccccc2C3=O)cc1`, the IC50 in experiment [2] is > 10000 nM; in experiment [1] it was 1730 nM.
Consider `Cc1cc(C)c(Nc2cc(S(=O)(=O)O)c(N)c3c2C(=O)c2ccccc2C3=O)c(C)c1` [ACID BLUE 129], for which the IC50 was > 10000 nM in experiment [2] and 1000 nM in experiment [1].
For the molecule `CCOP(=O)(Cc1ccc(Nc2cc(S(=O)(=O)O)c(N)c3c2C(=O)c2ccccc2C3=O)cc1)OCC`, the IC50 in experiment [2] is > 10000 nM; in experiment [1], 1000 nM.
As to `Nc1cc(Nc2cc(S(=O)(=O)O)c(N)c3c2C(=O)c2ccccc2C3=O)ccc1S(=O)(=O)O`, the IC50 in experiment [2] is > 10000 nM; in experiment [1] it was 1000 nM.
Consider `Nc1c(S(=O)(=O)O)cc(Nc2ccc(O)cc2)c2c1C(=O)c1ccccc1C2=O`, for which the IC50 in experiment [2] was > 10000 nM; in experiment [1], 588 nM; in experiment [3] it was 5300 nM; in experiment [4] it was 2220 nM.
Turning to `Nc1c(S(=O)(=O)O)cc(Nc2ccc(C(=O)O)cc2)c2c1C(=O)c1ccccc1C2=O`, the IC50 in experiment [2] is > 10000 nM; in experiment [1], 1000 nM.
With `Nc1c(S(=O)(=O)O)cc(Nc2ccc(O)c(C(=O)O)c2)c2c1C(=O)c1ccccc1C2=O`, the concentration for half-maximal inhibition (IC50) in experiment [2] was > 10000 nM; in experiment [1] it was 1000 nM.
In the case of `Nc1c(S(=O)(=O)O)cc(Nc2ccc(S(=O)(=O)O)c(Nc3nc(O)nc(O)n3)c2)c2c1C(=O)c1ccccc1C2=O`, the IC50 in experiment [1] worked out at 300 nM.
`Nc1c(S(=O)(=O)O)cc(Nc2ccc(Nc3nc(O)nc(O)n3)cc2)c2c1C(=O)c1ccccc1C2=O`: the IC50 was > 10000 nM in experiment [2], 197 nM in experiment [1], 10000 nM in experiment [4] and 30000 nM in experiment [5].
For `Cc1c(N)cccc1Nc1cc(S(=O)(=O)O)c(N)c2c1C(=O)c1ccccc1C2=O`, the half-inhibitory concentration (IC50) is > 10000 nM in experiment [2] and 1000 nM in experiment [1].
The matching figures for `Cc1cccc(Nc2cc(C)c(N)c3c2C(=O)c2ccccc2C3=O)c1`: > 10000 nM and > 10000 nM.
For `Nc1c(S(=O)(=O)O)cc(NC2CCCCC2)c2c1C(=O)c1ccccc1C2=O`, in that order: > 10000 nM and 1000 nM.
In the case of `Nc1c(S(=O)(=O)O)cc(Nc2ccccc2)c2c1C(=O)c1ccccc1C2=O` [ACID BLUE 25], the IC50 in experiment [2] was > 10000 nM; in experiment [1], 1000 nM; in experiment [3], 84600 nM.
Take `Nc1c(S(=O)(=O)O)cc(Nc2ccc(CC(=O)O)cc2)c2c1C(=O)c1ccccc1C2=O`: the IC50 in experiment [2] is > 10000 nM; in experiment [1], 1000 nM.
On to `Nc1c(S(=O)(=O)O)cc(Nc2ccc(Cl)cc2C(=O)O)c2c1C(=O)c1ccccc1C2=O`, for which the IC50 in experiment [2] was > 10000 nM; in experiment [1], 1000 nM.
For the molecule `Nc1ccc(Nc2cc(S(=O)(=O)O)c(N)c3c2C(=O)c2ccccc2C3=O)cc1S(=O)(=O)O`, the results for the IC50 in experiment [2] and in experiment [1] were > 10000 nM and 1000 nM, respectively.
Regarding `Nc1cc(Nc2cc(S(=O)(=O)O)c(N)c3c2C(=O)c2ccccc2C3=O)cc(C(=O)O)c1`, the IC50 in experiment [2] was > 10000 nM; in experiment [1], 1000 nM.
For `Nc1c(S(=O)(=O)O)cc(Nc2cc(Cl)ccc2C(=O)O)c2c1C(=O)c1ccccc1C2=O`, the IC50 in experiment [2] is > 10000 nM; in experiment [1], 1000 nM.
On to `Nc1c(S(=O)(=O)O)cc(Nc2cccc(C(=O)O)c2)c2c1C(=O)c1ccccc1C2=O`, for which the IC50 is > 10000 nM in experiment [2] and 1000 nM in experiment [1].
For `Cc1cccc(Nc2cc(S(=O)(=O)O)c(N)c3c2C(=O)c2ccccc2C3=O)c1C`, in that order: > 10000 nM and 1000 nM.
For the molecule `Nc1c(S(=O)(=O)O)cc(Nc2ccc(Nc3ncccn3)cc2)c2c1C(=O)c1ccccc1C2=O`, the figures for the IC50 in experiment [2] and in experiment [1] were > 10000 nM and > 1000 nM, respectively.
As to `Nc1c(S(=O)(=O)O)cc(Nc2cccc([N+](=O)[O-])c2)c2c1C(=O)c1ccccc1C2=O`, the IC50 in experiment [1] was > 1000 nM.
For the molecule `Nc1c(S(=O)(=O)O)cc(Nc2cccc(Cl)c2)c2c1C(=O)c1ccccc1C2=O`, the IC50 was 100 nM in experiment [1], > 10000 nM in experiment [3] and 21800 nM in experiment [4].
For `Nc1c(S(=O)(=O)O)cc(Nc2cccc3ccccc23)c2c1C(=O)c1ccccc1C2=O`, the IC50 in experiment [2] and in experiment [1] was > 10000 nM each time.
As for `Nc1c(S(=O)(=O)O)cc(Nc2ccc(Oc3ccccc3)cc2)c2c1C(=O)c1ccccc1C2=O`, the results for the IC50 in experiment [2] and in experiment [1] were > 10000 nM and 1000 nM, respectively.
With `COc1ccccc1Nc1cc(S(=O)(=O)O)c(N)c2c1C(=O)c1ccccc1C2=O`, the values for the IC50 in experiment [2] and in experiment [1] were > 10000 nM and 2000 nM, respectively.
For the molecule `Nc1c(S(=O)(=O)O)cc(Nc2cccc(F)c2)c2c1C(=O)c1ccccc1C2=O`, the IC50 in experiment [1] was > 1000 nM.
In the case of `COc1cc(Nc2cc(S(=O)(=O)O)c(N)c3c2C(=O)c2ccccc2C3=O)cc(OC)c1`, the IC50 in experiment [1] was > 1000 nM.
Still for that read-out and setting: the same measure for `Nc1c(S(=O)(=O)O)cc(Nc2cccc(C(F)(F)F)c2)c2c1C(=O)c1ccccc1C2=O`: > 1000 nM.
Turning to `Nc1c(S(=O)(=O)O)cc(Nc2ccccc2S(=O)(=O)O)c2c1C(=O)c1ccccc1C2=O`, the IC50 in experiment [2] and in experiment [1] was > 10000 nM in each case.
For the molecule `Nc1cccc(Nc2cc(S(=O)(=O)O)c(N)c3c2C(=O)c2ccccc2C3=O)c1`, the IC50 in experiment [2] was > 10000 nM; in experiment [1], 1000 nM.
Regarding `Nc1ccccc1Nc1cc(S(=O)(=O)O)c(N)c2c1C(=O)c1ccccc1C2=O`, the IC50 in experiment [2] was > 10000 nM; in experiment [1] it was 1000 nM.
For `Cc1ccc(Nc2cc(S(=O)(=O)O)c(N)c3c2C(=O)c2ccccc2C3=O)c(C)c1`, the values for the IC50 in experiment [2] and in experiment [1] were > 10000 nM and 1000 nM, respectively.
For the molecule `CCc1cccc(Nc2cc(S(=O)(=O)O)c(N)c3c2C(=O)c2ccccc2C3=O)c1`, the IC50 in experiment [1] was > 1000 nM.
Consider `Nc1c(S(=O)(=O)O)cc(Nc2ccc(Nc3nc(Cl)nc(Nc4ccccc4S(=O)(=O)O)n3)c(S(=O)(=O)O)c2)c2c1C(=O)c1ccccc1C2=O` [CIBACRON BLUE 3GA], for which the figures for the IC50 in experiment [2] and in experiment [1] were 40000 nM and > 1000 nM, respectively.
For the molecule `Nc1c(S(=O)(=O)O)cc(Nc2cccc(Br)c2)c2c1C(=O)c1ccccc1C2=O`, the IC50 in experiment [2] is > 10000 nM; in experiment [1], 1000 nM.
Take `Cc1cc(C)c(Nc2cc(S(=O)(=O)O)c(N)c3c2C(=O)c2ccccc2C3=O)c(C)c1N`: the IC50 in experiment [2] was > 10000 nM; in experiment [1], 1000 nM.
For `Nc1c(S(=O)(=O)O)cc(Nc2ccccc2O)c2c1C(=O)c1ccccc1C2=O`, in that order: > 10000 nM and 1000 nM.
The matching figures for `Nc1c(S(=O)(=O)O)cc(Nc2ccc(Nc3nc(Cl)nc(Cl)n3)c(S(=O)(=O)O)c2)c2c1C(=O)c1ccccc1C2=O`: > 10000 nM and 1160 nM.
For `CCOc1ccccc1Nc1cc(S(=O)(=O)O)c(N)c2c1C(=O)c1ccccc1C2=O`, in that order: > 10000 nM and 1000 nM.
As for `Cc1cc(Nc2ccccc2)c2c(c1N)C(=O)c1ccccc1C2=O`, the IC50 in experiment [2] and in experiment [1] was > 10000 nM each time.
For the molecule `Cc1ccccc1Nc1cc(S(=O)(=O)O)c(N)c2c1C(=O)c1ccccc1C2=O`, the IC50 was > 10000 nM in experiment [2] and 1000 nM in experiment [1].
`Nc1c(S(=O)(=O)O)cc(Nc2ccc(S(=O)(=O)O)cc2)c2c1C(=O)c1ccccc1C2=O`: the IC50 in experiment [2] was > 10000 nM; in experiment [1], 1000 nM.
For `Cc1ccc(Nc2cc(S(=O)(=O)O)c(N)c3c2C(=O)c2ccccc2C3=O)cc1`, in that order: > 10000 nM and 1000 nM.
Take `Nc1ccc(Nc2cc(S(=O)(=O)O)c(N)c3c2C(=O)c2ccccc2C3=O)cc1`: the IC50 in experiment [2] and in experiment [1] was > 10000 nM throughout.
On to `Nc1c(S(=O)(=O)O)cc(Nc2ccc(F)cc2)c2c1C(=O)c1ccccc1C2=O`, for which the concentration for half-maximal inhibition (IC50) in experiment [2] is > 10000 nM; in experiment [1], 1000 nM.
